From ChEMBL document CHEMBL1143847, “Competitive inhibitors of the CphA metallo-beta-lactamase from Aeromonas hydrophila” (Antimicrob Agents Chemother, 2007) come the findings set out here.

In assay [1] the target is Beta-lactamase L1 (Stenotrophomonas maltophilia) (UniProt P52700). Kind of assay: Inhibition of Stenotrophomonas maltophilia metallo beta lactamase L1 assessed as residual enzyme activity at 100 uM.
Another assay deals with Bacillus cereus. Kind of assay: Inhibition of Bacillus cereus metallo beta lactamase Bc2 assessed as residual enzyme activity at 100 uM.
For assay [2], the target named is Metallo beta-lactamase (Pseudomonas aeruginosa) (UniProt Q6TUJ4). Kind of assay: Inhibition of Pseudomonas aeruginosa 101/1477 metallo beta lactamase IMP1 expressed in Escherichia coli assessed as residual enzyme activity at 100 uM in presence of zinc chloride. In short, it runs like this:
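IMP-1 at 0.03–0.7 nM was preincubated 30 min at room temperature with 100 μM inhibitor in 20 mM HEPES pH 7.0 with 20 μg/ml BSA plus 100 μM ZnCl2. The reaction was then started with 100 μM imipenem. The initial rate of three samples was taken as mean percent of the rate without inhibitor ± SD.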

The subject of a further assay is Fluoribacter gormanii. Kind of assay: Inhibition of Legionella gormani beta lactamase metallo FEZ1 expressed in Escherichia coli assessed as residual enzyme activity at 100 uM. In short, it runs like this: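 Purified enzyme (0.03–0.7 nM) in 20 mM HEPES pH 7.0 with 20 μg/ml BSA was preincubated 30 min at room temperature with 100 μM inhibitor, diluted from 10 mM DMSO stock. Nitrocefin (100 μM) was then added and the initial hydrolysis rate measured. Residual activity is the mean (±SD) of three samples as percent of the uninhibited rate.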

Assay [3] is described as follows: Inhibition of metallo beta lactamase VIM2 assessed as residual enzyme activity at 100 uM.
A short description of assay [4]: Inhibition of metallo beta lactamase VIM4 assessed as residual enzyme activity at 100 uM.
The target in assay [5] is Metallo beta-lactamase (Pseudomonas aeruginosa) (UniProt Q6TUJ4). Kind of assay: Inhibition of Pseudomonas aeruginosa 101/1477 metallo beta lactamase IMP1 expressed in Escherichia coli assessed as residual enzyme activity at 100 uM in absence of zinc.
Assay [6] deals with Beta-lactamase (Aeromonas hydrophila) (UniProt Q44079). Kind of assay: Ratio of Kcat to Km for Aeromonas hydrophila beta lactamase CphA at pH 9.0. In short, it runs like this:
(§1)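 Wild-type CphA kinetics with imipenem as substrate, measured in a mixed buffer adjusted to the stated pH with HCl or NaOH. The buffer held 40 mM sodium acetate, 20 mM each of cacodylate, MOPS, TAPS, CHES and CAPS, and 20 μg/ml BSA. Runs were at 30°C in thermostatted cells. Km and kcat came from initial rates. At pH 10 only kcat/Km was taken, because imipenem hydrolyses spontaneously.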

For assay [7] the target is unchanged. Kind of assay: Ratio of Kcat to Km for Aeromonas hydrophila beta lactamase CphA at pH 7.0. In short, it runs like this: as §1
Assay [8] shares this target. Kind of assay: Ratio of Kcat to Km for Aeromonas hydrophila beta lactamase CphA at pH 8.0. The method, boiled down: as §1
Assay [9] shares this target. Kind of assay: Ratio of Kcat to Km for Aeromonas hydrophila beta lactamase CphA at pH 10.0. The method, boiled down:
as §1

Chain of Metallo beta-lactamase (Pseudomonas aeruginosa) (Q6TUJ4 as listed by the source): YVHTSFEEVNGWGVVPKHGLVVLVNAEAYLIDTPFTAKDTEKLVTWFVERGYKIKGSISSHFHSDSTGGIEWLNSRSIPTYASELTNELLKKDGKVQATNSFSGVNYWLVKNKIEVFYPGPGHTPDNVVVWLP
Chain of Beta-lactamase (Aeromonas hydrophila) (Q44079 as listed by the source): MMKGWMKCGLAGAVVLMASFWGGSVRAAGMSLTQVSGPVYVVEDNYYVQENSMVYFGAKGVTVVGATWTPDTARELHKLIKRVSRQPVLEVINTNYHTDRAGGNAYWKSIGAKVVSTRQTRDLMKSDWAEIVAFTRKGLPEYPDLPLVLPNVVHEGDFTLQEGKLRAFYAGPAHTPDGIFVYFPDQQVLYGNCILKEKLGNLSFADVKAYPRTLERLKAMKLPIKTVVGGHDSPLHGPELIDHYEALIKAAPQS
Chain of Beta-lactamase L1 (Stenotrophomonas maltophilia) (P52700 34-290 limits assumed): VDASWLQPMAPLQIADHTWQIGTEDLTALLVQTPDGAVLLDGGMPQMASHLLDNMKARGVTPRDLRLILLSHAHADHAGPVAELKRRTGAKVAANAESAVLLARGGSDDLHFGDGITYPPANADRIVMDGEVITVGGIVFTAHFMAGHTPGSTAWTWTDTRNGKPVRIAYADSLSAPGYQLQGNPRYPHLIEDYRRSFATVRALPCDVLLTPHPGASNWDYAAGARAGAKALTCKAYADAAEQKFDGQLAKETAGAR

As to `O=C(O)c1cccnc1C(=O)O`, the Activity in assay [1] stood at 93%; in the assay with Bacillus cereus, 98%; in [2], 67%; with Fluoribacter gormanii, 62%; in assay [3], 106%; in assay [4], 73%. Besides, in [5], the Activity turned out to be 89%.

Consider `O=C(O)c1cccc(C(=O)O)n1`, for which the Activity in [1] was found to be 92%; in the assay on Bacillus cereus, 95%; in assay [2], 72%; in the assay on Fluoribacter gormanii, 77%; in assay [3] it was 96%; in [4] it was 88%. In addition, the Activity in [5] came to 2%.

Take `CC(O)[C@H]1C(=O)N2C(C(=O)O)=C(SCCNC=N)C[C@H]12` (single isomer, unassigned): the Ratio in assay [6] worked out at 0.78 µM⁻¹ s⁻¹; in [7] it was 1.8 µM⁻¹ s⁻¹; in assay [8] it was 1.7 µM⁻¹ s⁻¹; in [9], 0.44 µM⁻¹ s⁻¹.

Consider `O=C(O)c1ccccn1`, for which the Activity worked out at 29% in assay [1]; 95% with Bacillus cereus; 54% in [2]; 62% with Fluoribacter gormanii; 80% in assay [3]; 59% in assay [4]. Further, the Activity in [5] turned out to be 31%.

On to `O=C(O)c1ccnc(C(=O)O)c1`, for which the Activity in [1] came to 78%; in the assay with Bacillus cereus it was 97%; in [2], 78%; with Fluoribacter gormanii, 65%; in assay [3] it was 98%; in assay [4], 90%. Moreover, in [5], the Activity was 94%.

On to `O=C(O)c1ccc(C(=O)O)nc1`, for which the Activity was 94% in assay [1]; 99% with Bacillus cereus; 81% in [2]; 80% with Fluoribacter gormanii; 97% in [3]; 97% in assay [4]. Further, the Activity in [5] was 99%.

On to `O=C(O)c1ccncc1C(=O)O`, for which the Activity is 97% in assay [1]; 97% with Bacillus cereus; 88% in [2]; 93% in the assay with Fluoribacter gormanii; 92% in assay [3]; 100% in [4]. Further, the Activity in [5] is 91%.
